RAD54 branch: inhibitors of human RAD54 branch migration, primary screen, biochemical, fluorescence, single point. 0.14% of 360,000 active. RAD54 Holliday junction branch migration, FAM/BHQ fluorescence. inhibition, % at 10.4 µM;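 active = mean normalized replicate activity at least 40 and at least half of replicates scoring 40 or more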;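 also: inhibitors cause a drop in the FAM fluorescence signal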
Target sequence (Q92698 whole entry, looked up): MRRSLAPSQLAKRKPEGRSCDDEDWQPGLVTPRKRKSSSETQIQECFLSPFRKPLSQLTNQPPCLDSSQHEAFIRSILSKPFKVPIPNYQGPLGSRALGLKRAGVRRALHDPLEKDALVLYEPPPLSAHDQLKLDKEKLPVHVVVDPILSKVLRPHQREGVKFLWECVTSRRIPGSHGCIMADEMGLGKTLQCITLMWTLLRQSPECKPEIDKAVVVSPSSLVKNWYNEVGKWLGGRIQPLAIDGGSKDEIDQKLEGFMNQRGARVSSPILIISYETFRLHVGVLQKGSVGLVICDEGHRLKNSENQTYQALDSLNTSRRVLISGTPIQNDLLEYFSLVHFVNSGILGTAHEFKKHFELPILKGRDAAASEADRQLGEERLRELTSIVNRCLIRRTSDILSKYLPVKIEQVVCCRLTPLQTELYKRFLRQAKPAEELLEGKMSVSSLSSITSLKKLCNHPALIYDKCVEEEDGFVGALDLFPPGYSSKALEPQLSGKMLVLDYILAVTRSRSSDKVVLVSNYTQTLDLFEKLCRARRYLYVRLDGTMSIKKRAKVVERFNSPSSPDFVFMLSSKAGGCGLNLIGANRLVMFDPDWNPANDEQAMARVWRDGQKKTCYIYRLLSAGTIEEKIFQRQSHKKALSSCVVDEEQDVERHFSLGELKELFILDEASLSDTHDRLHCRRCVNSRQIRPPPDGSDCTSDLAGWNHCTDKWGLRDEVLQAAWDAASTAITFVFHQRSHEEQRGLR
PvdQ acylase: P. aeruginosa PvdQ acylase inhibitors, primary screen, biochemical, fluorescence, plate reader and imaging, single point | purified PvdQ acylase | 0.063% of 340,000 active | inhibition, % at 10 µM | PvdQ acylase [Pseudomonas aeruginosa LESB58]; in the data active = inhibition above about 30%, passing the limit was not always enough
DNA FID counter: compounds displacing fluorescent DNA intercalator, primary screen, artefact control for HCV NS3 helicase inhibitor project, biochemical, FID fluorescence. inhibition, % at 7.9 µM. 0.17% of 290,000 active. AID 1845, 2009. DNA fluorescent intercalator displacement; in the data active = inhibition above about 37%;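 also: higher means more ethidium bromide displaced from hairpin DNA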
VIM-2 inh: VIM-2 metallo-beta-lactamase inhibitors, primary screen, biochemical, epi-absorbance readout, Pseudomonas aeruginosa enzyme | purified VIM-2, nitrocefin hydrolysis, epi-absorbance fluorescence | inhibition, % at 5.6 µM | 0.89% of 290,000 active | AID 1527, 2009;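 active = inhibition above the mean of all tested compounds plus 3 SD, cutoff set per screening run, cut at about 7.5% in these data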;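 also: red hydrolysis product quenches plate fluorescence so inhibitors raise well fluorescence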
IMP-1 inhibitor: IMP-1 metallo-beta-lactamase inhibitors, primary screen, biochemical, epi-absorbance readout, Pseudomonas aeruginosa enzyme; metallo-beta-lactamase IMP-1 (Pseudomonas aeruginosa); purified IMP-1, nitrocefin hydrolysis, epi-absorbance fluorescence; inhibition, % at 5.6 µM; 0.45% of 290,000 active; AID 1556, 2009;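 active = inhibition above the mean plus 3 SD of all compounds in the same screening run, cut at about 4.5% in these data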
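System: Purified IMP-1 | Read-out basis: Percent enzyme inhibition | Controls: IMP-1 with DMSO as 0%, enzyme-free DMSO as 100% | Replicates: One well per compound | Doses: 5.6 µM nominal single concentration | Detection: Epi-absorbance fluorescence, 480 nm excitation, 530 nm emission | Incubation: 25 °C, 15 min preincubation, 25 min reaction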
Numbers stand for hits. Hits are enriched below; roughly 1% of the tested compounds scored in any of these assays.

What do the screens show for `CCCC(=O)Nc1ccc2c(c1)C(=O)N(C)C[C@H](OC)[C@@H](C)CN(C(=O)c1ccccc1F)[C@H](C)CO2`?
RAD54 branch: inactive

How did COc1ccc(-c2n[nH]c(=S)n2C2CCCCC2)cc1 do in these assays?
PvdQ acylase: inactive; DNA FID counter: inactive; VIM-2 inh: inactive; IMP-1 inhibitor: inactive

What do the screens show for `C[C@H](CO)N1C[C@H](C)[C@@H](CN(C)C)Oc2ncc(-c3cccc(C(=O)N(C)C)c3)cc2C1=O`?
RAD54 branch: inactive

Results for COc1ccc(C(CNc2ncnc3sc(C)c(C)c23)N(C)C)cc1 (stereo not given) ?
RAD54 branch: inactive; PvdQ acylase: inactive; DNA FID counter: inactive; VIM-2 inh: 8.8; IMP-1 inhibitor: inactive

What do the screens show for `COc1ccccc1S(=O)(=O)N[C@@H]1CC[C@H](CCn2cc(C3CC3)nn2)O[C@H]1CO`?
RAD54 branch: inactive

What do the screens show for `CC1CCCCN1CCNC(=O)c1cc2c(-c3ccccc3F)nn(C)c2s1` (stereo not given)?
RAD54 branch: inactive; PvdQ acylase: inactive; DNA FID counter: inactive; VIM-2 inh: 8.9; IMP-1 inhibitor: inactive

How did Cc1cc2oc(=O)c(CC(=O)NCCCN(C)C)c(C)c2c2occ(C(C)(C)C)c12 do in these assays?
DNA FID counter: 37; VIM-2 inh: 8.9; IMP-1 inhibitor: inactive

How did CC1(C)CC(=O)C2=C(C1)OC(N)=C(C#N)C2C#Cc1ccccc1 (stereo not given) do in these assays?
RAD54 branch: inactive; PvdQ acylase: inactive; DNA FID counter: inactive; VIM-2 inh: inactive; IMP-1 inhibitor: inactive

Results for CCOC(=O)c1c(-c2ccccc2)csc1NC(=O)CCN1C(=O)c2ccccc2C1=O ?
RAD54 branch: inactive; PvdQ acylase: inactive; DNA FID counter: inactive; VIM-2 inh: inactive; IMP-1 inhibitor: inactive

Results for COc1ccc(NC(=O)Cn2nnc(C(=O)Nc3ccc(F)c(Cl)c3)c2N)cc1 ?
RAD54 branch: inactive; PvdQ acylase: inactive; DNA FID counter: inactive; VIM-2 inh: inactive; IMP-1 inhibitor: 8.1

What do the screens show for `O=[N+]([O-])c1ccc2c(c1)Cc1cc(F)ccc1-2`?
RAD54 branch: inactive; PvdQ acylase: 87.3

Results for Cc1cc(-n2ccnc2)n2c(nc3ccccc32)c1C#N ?
RAD54 branch: inactive; PvdQ acylase: inactive; DNA FID counter: inactive; VIM-2 inh: 7.7; IMP-1 inhibitor: inactive

Results for CCSc1ccc(-c2cc(NC=O)c3ncc(-c4cccc(C(=O)NCCN(C)C)c4)n3c2)cc1 ?
RAD54 branch: inactive

What do the screens show for `Cc1ccc(C)c(-n2c(-c3cccnc3)n[nH]c2=S)c1`?
PvdQ acylase: inactive; DNA FID counter: inactive; VIM-2 inh: inactive; IMP-1 inhibitor: inactive

How did COc1cc(CNCCc2ccccc2)cc(Br)c1OCC(=O)Nc1ccccc1C do in these assays?
PvdQ acylase: inactive; DNA FID counter: 44; VIM-2 inh: inactive; IMP-1 inhibitor: inactive

What do the screens show for `O=C1CSC(=S)N1c1cccc(F)c1`?
RAD54 branch: inactive; PvdQ acylase: inactive; DNA FID counter: inactive; VIM-2 inh: inactive; IMP-1 inhibitor: 4.9

What do the screens show for `O=C(c1cnc2n(c1=O)CCS2)N1CCN(C(c2ccccc2)c2ccc(Cl)cc2)CC1` (stereo not given)?
RAD54 branch: inactive; PvdQ acylase: inactive; DNA FID counter: inactive; VIM-2 inh: inactive; IMP-1 inhibitor: 5.9

Results for CCCNC(=O)Nc1ccc2c(c1)OC[C@H](C)N(C(=O)c1ccccc1F)C[C@@H](C)[C@@H](OC)CN(C)C2=O ?
RAD54 branch: inactive

Results for O=S(=O)(c1ccc(Cl)c(NC(=S)N/N=C/c2c(F)cccc2F)c1)N1CCOCC1 ?
PvdQ acylase: inactive; DNA FID counter: inactive; VIM-2 inh: 10; IMP-1 inhibitor: inactive

Results for C#CCOCCOCCOCCNc1nc(N2CCOCC2)nc(N2CCN(C(=O)[C@H](CCCCN)n3cc([C@@H](N)C(C)CC)nn3)CC2)n1 (stereo not given in full) ?
RAD54 branch: inactive; PvdQ acylase: inactive; DNA FID counter: 38; VIM-2 inh: inactive; IMP-1 inhibitor: inactive

Results for O=C(NCCCN1CCOCC1)c1cc2nc(-c3ccco3)cc(C(F)(F)F)n2n1 ?
RAD54 branch: inactive; PvdQ acylase: inactive; DNA FID counter: inactive; VIM-2 inh: 12; IMP-1 inhibitor: inactive

How did CCC1=NN2C(=N)/C(=C\c3ccc(OCCOc4ccc(NC(C)=O)cc4)c(OC)c3)C(=O)N=C2S1 do in these assays?
RAD54 branch: inactive; PvdQ acylase: inactive; DNA FID counter: inactive; VIM-2 inh: 10.2; IMP-1 inhibitor: inactive

Results for O=C(NCCCn1ccnc1)C(=O)NCC1OCCN1S(=O)(=O)c1ccc(Br)cc1 (stereo not given) ?
PvdQ acylase: inactive; DNA FID counter: inactive; VIM-2 inh: inactive; IMP-1 inhibitor: 7.0

How did Cc1cc2[nH]c3c4ccccc4nc(C)c3c2cc1C do in these assays?
RAD54 branch: 91; PvdQ acylase: inactive

How did N=c1n(Cc2ccc(Cl)cc2)c2ccccc2n1CC(O)COc1ccccc1 (stereo not given) do in these assays?
RAD54 branch: inactive; PvdQ acylase: inactive; DNA FID counter: 43; VIM-2 inh: inactive; IMP-1 inhibitor: inactive

How did CO[C@H]1CN(C)C(=O)c2ccc(NC(=O)C3CCOCC3)cc2OC[C@@H](C)N(Cc2cccnc2)C[C@@H]1C do in these assays?
RAD54 branch: inactive

How did O=C(CN1C(=O)S/C(=C/c2cccn2-c2ccc(O)cc2)C1=O)N1CCCC1 do in these assays?
RAD54 branch: inactive; PvdQ acylase: inactive; DNA FID counter: inactive; VIM-2 inh: 9.0; IMP-1 inhibitor: inactive

Results for OCCN1CCN(c2cc(-c3ccc4ccccc4c3)nc3ccnn23)CC1 ?
RAD54 branch: inactive

Results for O=C([C@@H]1N[C@@H]2c3ccc(C4=CCCCC4)c(=O)n3C[C@@H]2[C@H]1CO)N1CCC(Cc2ccccc2)CC1 ?
RAD54 branch: inactive

Results for O=C([C@H]1[C@H](CO)[C@H]2Cn3c(ccc(C4=CCCCC4)c3=O)[C@@H]1N2Cc1nccs1)N1CCOCC1 ?
RAD54 branch: inactive

Results for OCCNc1nc(-c2cccnc2)nc2ccccc12 ?
RAD54 branch: inactive; PvdQ acylase: inactive; DNA FID counter: inactive; VIM-2 inh: inactive; IMP-1 inhibitor: inactive

How did C[C@@H]1CN([C@@H](C)CO)C(=O)c2cc(N(C)C)ccc2O[C@H]1CN(C)S(C)(=O)=O do in these assays?
RAD54 branch: inactive

Results for O=C1c2c(O)ccc(O)c2C(=O)c2c(NCCNCCO)ccc(NCCNCCO)c21 ?
RAD54 branch: 122; PvdQ acylase: inactive

Results for CCN1CCN(Cc2c(O)ccc3c2O/C(=C\C=C\c2ccccc2)C3=O)CC1 ?
PvdQ acylase: inactive; DNA FID counter: inactive; VIM-2 inh: inactive; IMP-1 inhibitor: inactive
